Measured values pooled from the literature.
Each line is one published result; the experiments were not run side by side.
Target: Serine/threonine-protein kinase BRSK2 (BRSK2, Homo sapiens, UniProt Q8IWQ3)
Residues used in one study (Q8IWQ3 1-736): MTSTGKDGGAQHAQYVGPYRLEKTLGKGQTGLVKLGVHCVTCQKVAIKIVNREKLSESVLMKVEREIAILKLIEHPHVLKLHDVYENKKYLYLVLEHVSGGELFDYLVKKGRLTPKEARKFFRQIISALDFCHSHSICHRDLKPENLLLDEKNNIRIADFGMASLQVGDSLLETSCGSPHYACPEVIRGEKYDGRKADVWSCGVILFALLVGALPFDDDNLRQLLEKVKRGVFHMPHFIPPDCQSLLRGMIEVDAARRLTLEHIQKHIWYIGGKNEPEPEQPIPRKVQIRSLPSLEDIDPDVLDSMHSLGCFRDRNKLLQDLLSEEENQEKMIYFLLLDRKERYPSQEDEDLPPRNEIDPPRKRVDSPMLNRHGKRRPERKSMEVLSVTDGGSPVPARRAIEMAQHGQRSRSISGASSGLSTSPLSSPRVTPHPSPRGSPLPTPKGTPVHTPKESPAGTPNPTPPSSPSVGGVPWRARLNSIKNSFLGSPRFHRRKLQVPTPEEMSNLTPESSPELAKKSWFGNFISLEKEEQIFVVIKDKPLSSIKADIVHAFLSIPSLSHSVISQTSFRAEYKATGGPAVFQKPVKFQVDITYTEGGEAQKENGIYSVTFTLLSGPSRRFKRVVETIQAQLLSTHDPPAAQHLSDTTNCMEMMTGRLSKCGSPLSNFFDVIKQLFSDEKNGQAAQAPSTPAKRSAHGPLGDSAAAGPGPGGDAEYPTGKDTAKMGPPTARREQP

| SMILES | effect on | action | technique | concentration | measurement | value |
| --- | --- | --- | --- | --- | --- | --- |
| Cc1cc(-n2nc(Cc3cc(F)cc(C(F)(F)F)c3)nc2C)ccc1C(N)=O | cell-free assay |  | competition with immobilised ligand | 1 µM | remaining binding | 77% |
| O=C(Nc1cnn(-c2csc(C(=O)NC3COC3)c2)c1)Nc1ccccc1Cl | enzyme activity | inhibitor |  | 5 µM | remaining activity | 102% |
| O=C1Nc2ccc(Cl)cc2C1=Cc1cc(Cl)c(O)c(Cl)c1 | cell-free assay |  |  | 0.5 µM | remaining signal | 77.2% |
| COc1cc(Cl)c(C(=O)N[C@@H](CN[C@H]2CC[C@@H](N)CC2)Cc2ccc(C#N)cc2)cc1-c1ccc(CN[C@H](C)c2ccc(C)cc2)o1 | enzyme activity | inhibitor |  | 1 µM | remaining activity | 99% |
| FC(F)c1nc2ccccc2n1-c1nc(N2CCOCC2)nc(N2CCOCC2)n1 | enzyme activity | inhibitor |  | 10 µM | remaining activity | 88% |
| COc1cc(/C=C/C(=O)CC(=O)/C=C/c2ccc(O)c(OC)c2)ccc1O | enzyme activity | inhibitor |  | 1 µM | activity vs control | 88% |
| CN1CC(Oc2cnc(C#N)cc2-c2ccn3nc(NC(=O)C4CC4)cc3c2)C1 | enzyme activity | inhibitor |  | 1 µM | inhibition | 16% |
| CN(C)C(=O)Cn1cc(-c2nc(C3(c4ccc(-c5cnc(N)nc5)cc4)CC3)no2)cn1 | cell-free assay |  | competition with immobilised ligand | 1 µM | remaining binding | 77% |
| CC(C)(C)c1nc2c(s1)c1nc(N)ncc1c1ccc(NS(=O)(=O)c3c(F)cccc3F)c(F)c12 | enzyme activity | inhibitor | radiometric | 1 µM | remaining activity | 88% |
| Cc1ccc(NC(=O)c2ccc(C)c(C(F)(F)F)c2)cc1C#Cc1nn(C2CCC(O)CC2)c2ncnc(N)c12 (stereo not shown) | cell-free assay |  |  | 10 µM | remaining signal | 93% |
| CNC(=O)c1cc(Oc2ccc(NC(=O)Nc3ccc(Cl)c(C(F)(F)F)c3)cc2)ccn1 | cell-free assay |  |  | 0.5 µM | remaining signal | 103% |
| Cc1cc(NC(=O)c2cccc(S(F)(F)(F)(F)F)c2)cc(-n2ccn3nc(-c4cccnc4)cc23)c1 | cell-free assay |  | competition with immobilised ligand | 1 µM | remaining binding | 100% |
| N#CCCc1ccc2c(c1)-c1[nH]c3ccc([N+](=O)[O-])cc3c1CC(=O)N2 | cell-free assay |  |  | 0.5 µM | remaining signal | 42% |
| CCCOc1ccc(OC)c(F)c1C(=O)c1ccc(C(=O)N[C@@H]2CNC[C@H]2NC(=O)c2ccc3[nH]ncc3c2)cc1 | enzyme activity | inhibitor |  | 10 µM | remaining activity | 33% |
| Cn1nc(C(=O)NCc2ccc(C(=O)O)cc2)cc1-c1ccc2[nH]ccc2c1 | cell-free assay |  | competition with immobilised ligand | 0.1 µM | remaining binding | 100% |
| Nc1nc(NC2CCCCC2)sc1C(=O)c1ccccc1 | enzyme activity | inhibitor |  | 10 µM | remaining activity | 93% |
| CCc1ccccc1C(=O)Nc1n[nH]c2c(C)c(F)c(C3C(C#N)=C(C)N(C)C(C)=C3C#N)cc12 | cell-free assay |  | competition with immobilised ligand | 1 µM | remaining binding | 36% |
| CCN(CC)c1ccc(C2=NNC(=O)CC2C)cc1[N+](=O)[O-] (stereo not shown) | enzyme activity | inhibitor |  | 10 µM | remaining activity | 104% |
| Cc1ccc(Nc2nccc(N(C)c3ccc4c(C)n(C)nc4c3)n2)cc1S(N)(=O)=O | enzyme activity | inhibitor |  | 10 µM | inhibition | -11% |
| CS(=O)(=O)NCC[C@H](NC(=O)c1cncc2c1cnn2-c1ccc(F)cc1)c1ccnc(S(C)(=O)=O)c1 | cell-free assay |  | competition with immobilised ligand | 1 µM | remaining binding | 77% |
| COc1cc(Nc2cnc(C#N)c(O[C@H](C)CN(C)C)n2)ncc1-c1cnn(C)c1 | enzyme activity | inhibitor | radiometric | 1 µM | remaining activity | 23% |
| Oc1ccc(-c2nc(-c3ccncc3)c(-c3ccc(F)cc3)[nH]2)cc1 | cell-free assay |  |  | 0.5 µM | remaining signal | 101% |
| CS(=O)(=O)N1CCCC(NC(=O)[C@H](CCC2CCCCC2)NC(=O)c2ccc(CNC(=O)c3cnc4ccccn34)cc2)C1 (stereo partly shown) | cell-free assay |  | competition with immobilised ligand | 0.1 µM | remaining binding | 100% |
| Cc1cc(NC(=O)c2cccc3cc(-c4cccc5[nH]nc(N)c45)ccc23)ccc1F | enzyme activity | inhibitor |  | 0.1 µM | activity vs control | 100% |
| Oc1cccc(-c2nc(N3CCOCC3)c3oc4ncccc4c3n2)c1 | enzyme activity | inhibitor |  | 10 µM | remaining activity | 99% |
| Cc1ccc(C(=O)Nc2ccc(CN3CCN(C)CC3)c(C(F)(F)F)c2)cc1C#Cc1cnc2cccnn12 | enzyme activity | inhibitor |  | 23.5 nM | remaining activity | 92% |
| CSc1cccnc1N1CCN(Cc2nc3ccccc3[nH]2)CC1 | cell-free assay |  | competition with immobilised ligand | 1 µM | remaining binding | 100% |
| FC(F)(F)Oc1cccc(-c2cnc3ccc(-c4ccncc4)nn23)c1 | enzyme activity | inhibitor | radiometric | 1 µM | activity vs control | 81% |
